Source: ChEMBL document CHEMBL3774324, “iPSC Neuronal Assay Identifies Amaryllidaceae Pharmacophore with Multiple Effects against Herpesvirus Infections” (ACS Med Chem Lett, 2016)
The source made the active and inactive calls. No cut-off for these calls is given here.

Tests used:
[1] = test system: Human alphaherpesvirus 1; assay: Induction of sodium butyrate-induced reactivation of HSV1 KOS ATCC VR1493 infected in human iPSC cells assessed as reduction in EGFP/RFP-positive cells at 10 uM measured after 5 days of withdrawal by flow cytometric analysis relative to 5BVdU/[…]-treated cells; type: functional, organism-based
[2] = test system: Human alphaherpesvirus 1; assay: Antiviral activity against HSV1 KOS ATCC VR1493 infected in human iPSC cells assessed as reduction in expression of ICP4 at 10 uM measured 24 hrs post infection by western blot analysis; type: functional, organism-based
[3] = test system: Human alphaherpesvirus 3; assay: Antiviral activity against VZV infected in human ARPE19 cells at 10 uM treated at 2 hrs post infection measured 48 hrs post infection by luciferase assay relative to control; type: functional
Outline: (§1)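 ARPE-19 retinal pigment epithelial cells infected with VZV carrying luciferase under the late ORF9 promoter at 1000 PFU/well. Compound added 2 hpi. Luciferase counts per second read at 48 hpi.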

[4] = test system: Human alphaherpesvirus 1; assay: Antiviral activity against HSV1 KOS ATCC VR1493 infected in human iPSC-derived neurons assessed as reduction in EGFP-positive cells treated at 2 hrs post infection measured 24 hrs post infection by flow cytometric analysis; details: Human alphaherpesvirus 1, KOS ATCC VR1493, iPSC-derived neurons
[5] = test system: Human alphaherpesvirus 1; assay: Antiviral activity against HSV1 KOS ATCC VR1493 infected in human iPSC cells assessed as viral DNA replication at 10 uM measured 24 hrs post infection by FISH analysis; type: functional, organism-based
Outline: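 HSV-1-infected iPSC-neurons (MOI 0.3), treated with 10 μM at 2 hpi. Fluorescent in situ hybridisation with HSV-1 DNA probe to detect viral DNA replication at 24 hpi.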

[6] = test system: Human alphaherpesvirus 1; assay: Induction of sodium butyrate-induced reactivation of HSV1 KOS ATCC VR1493 infected in human iPSC cells assessed as increase in EGFP-positive cells at 10 uM measured after 5 days of withdrawal in presence of IFN-alpha by flow cytometric analysis relative to 5BVdU/[…]-treated cells; type: functional
[7] = test system: Human alphaherpesvirus 1; assay: Induction of sodium butyrate-induced reactivation of HSV1 KOS ATCC VR1493 infected in human iPSC cells assessed as decrease in EGFP/RFP MFI at 10 uM measured after 5 days of withdrawal in presence of IFN-alpha relative to 5BVdU/IFN-alpha-treated cells; type: functional, organism-based
[8] = test system: Human alphaherpesvirus 1; assay: Antiviral activity against HSV1 KOS ATCC VR1493 infected in human iPSC cells assessed as reduction in virus yield at 10 uM treated at 2 hrs post infection measured 48 hrs post infection by flow cytometric analysis relative to control; type: functional, organism-based
[9] = test system: Human alphaherpesvirus 1; assay: Antiviral activity against HSV1 KOS ATCC VR1493 infected in human iPSC cells assessed as reduction in expression of DNA polymerase gene at 10 uM measured 24 hrs post infection by RT-qPCR analysis; type: functional, organism-based
Outline: (§2)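 iPSC-neurons infected with HSV-1 (MOI 0.3) and treated with 10 μM at 2 hpi. RT-qPCR of ICP4 and viral DNA polymerase transcripts at 24 hpi.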

[10] = test system: Human alphaherpesvirus 1; assay: Induction of sodium butyrate-induced reactivation of HSV1 KOS ATCC VR1493 infected in human iPSC cells assessed as decrease in EGFP MFI at 10 uM measured after 5 days of withdrawal relative to 5BVdU/IFN-alpha-treated cells; type: functional
[11] = test system: Human alphaherpesvirus 1; assay: Antiviral activity against HSV1 KOS ATCC VR1493 infected in African green monkey Vero cells assessed as reduction in EGFP-positive cells at 10 uM treated at 2 hrs post infection measured 24 hrs post infection by flow cytometric analysis relative to control; type: functional
Outline: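 Vero cells infected with EGFP-expressing HSV-1 at MOI 1, then given medium with 10 μM test agent (DMSO vehicle) at 2 hpi. Percentage of EGFP+ cells read by flow cytometry at 24 hpi against untreated infected cultures. Mean of three independent experiments, SD.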

[12] = test system: Human alphaherpesvirus 1; assay: Antiviral activity against HSV1 KOS ATCC VR1493 infected in African green monkey Vero cells assessed as reduction in virus yield at 10 uM treated at 2 hrs post infection measured 48 hrs post infection by flow cytometric analysis relative to control; type: functional, organism-based
[13] = test system: Human alphaherpesvirus 3; assay: Antiviral activity against VZV infected in human ARPE19 cells treated at 2 hrs post infection measured 48 hrs post infection by luciferase assay; type: functional, organism-based; details: Human alphaherpesvirus 3, ARPE-19; outline: as §1
[14] = test system: Human alphaherpesvirus 1; assay: Antiviral activity against HSV1 KOS ATCC VR1493 infected in human iPSC cells assessed as reduction in expression of ICP4 gene at 10 uM measured 24 hrs post infection by RT-qPCR analysis; type: functional, organism-based; outline: as §2
[15] = Cytotoxicity against human ARPE19 cells assessed as cell viability at 0.1 to 50 uM after 24 to 48 hrs by live/dead fixable viability dye-based flow cytometric analysis; details: arpe-19, 50 µM
[16] = test system: Human alphaherpesvirus 1; assay: Induction of sodium butyrate-induced reactivation of HSV1 KOS ATCC VR1493 infected in human iPSC cells assessed as increase in EGFP-positive cells at 10 uM measured after 5 days of withdrawal by flow cytometric analysis relative to 5BVdU/IFN-alpha-treated cells; type: functional
[17] = test system: Human alphaherpesvirus 1; assay: Antiviral activity against HSV1 KOS ATCC VR1493 infected in human iPSC cells assessed as reduction in EGFP-positive cells at 10 uM treated at 2 hrs post infection measured 24 hrs post infection by flow cytometric analysis relative to control; type: functional
Outline: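 Human iPSC-derived neurons infected with engineered EGFP HSV-1 at MOI 0.3 and treated with 10 μM at 2 hpi (DMSO vehicle). Percentage of EGFP+ cells measured by flow cytometry at 24 hpi relative to untreated infected cultures. Average of three independent experiments, SD.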

[18] = test system: Human alphaherpesvirus 1; assay: Induction of sodium butyrate-induced reactivation of HSV1 KOS ATCC VR1493 infected in human iPSC cells assessed as decrease in EGFP MFI at 10 uM measured after 5 days of withdrawal in presence of IFN-alpha relative to 5BVdU/IFN-alpha-treated cells; type: functional
[19] = test system: Human alphaherpesvirus 1; assay: Antiviral activity against HSV1 KOS ATCC VR1493 infected in human iPSC cells assessed as reduction in viral DNA copy at 10 uM measured 24 hrs post infection by RT-qPCR analysis relative to control; type: functional
Outline: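 iPSC-neurons infected with HSV-1 (MOI 0.3) and treated with 10 μM at 2 hpi. DNA extracted at 24 hpi. Viral DNA copy number measured by qPCR relative to infected untreated cells.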

[20] = Cytotoxicity against human iPSC cells assessed as cell viability at 0.1 to 50 uM after 24 to 48 hrs by live/dead fixable viability dye-based flow cytometric analysis
Outline: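 Viability of iPSC-neurons exposed to test agent over 100 nM to 50 μM.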

[21] = test system: Human alphaherpesvirus 1; assay: Induction of sodium butyrate-induced reactivation of HSV1 KOS ATCC VR1493 infected in human iPSC cells assessed as reduction in EGFP/RFP-positive cells at 10 uM measured after 5 days of withdrawal in presence of IFN-alpha by flow cytometric analysis relative to 5BVdU/[…]-treated cells; type: functional, organism-based
[22] = test system: Human alphaherpesvirus 1; assay: Induction of sodium butyrate-induced reactivation of HSV1 KOS ATCC VR1493 infected in human iPSC cells assessed as decrease in EGFP/RFP MFI at 10 uM measured after 5 days of withdrawal relative to 5BVdU/IFN-alpha-treated cells; type: functional, organism-based
[23] = test system: Human alphaherpesvirus 1; assay: Antiviral activity against HSV1 KOS ATCC VR1493 infected in human iPSC cells assessed as reduction in expression of ICP4 at 50 uM measured 24 hrs post infection by western blot analysis; type: functional, organism-based
[24] = test system: Human alphaherpesvirus 1; assay: Antiviral activity against HSV1 KOS ATCC VR1493 infected in human iPSC cells assessed as reduction in expression of ICP4 gene at 50 uM measured 24 hrs post infection by RT-qPCR analysis; type: functional, organism-based
Outline: (§3)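 Human iPSC-derived neurons were infected with engineered HSV-1 at MOI 0.3 and treated 2 hpi (DMSO vehicle). RNA was taken 24 hpi, and viral ICP4 and viral DNA polymerase transcripts were quantified by RT-qPCR relative to infected untreated cells.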

[25] = test system: Human alphaherpesvirus 1; assay: Antiviral activity against HSV1 KOS ATCC VR1493 infected in human iPSC cells assessed as reduction in expression of DNA polymerase gene at 50 uM measured 24 hrs post infection by RT-qPCR analysis; type: functional, organism-based; outline: as §3
[26] = test system: Human alphaherpesvirus 1; assay: Antiviral activity against HSV1 KOS ATCC VR1493 infected in human iPSC cells assessed as viral DNA replication at 50 uM measured 24 hrs post infection by FISH analysis; type: functional, organism-based
Outline: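 iPSC-derived neurons were infected with engineered HSV-1 at MOI 0.3 and given drug 2 hpi. Viral DNA replication was scored by fluorescent in situ hybridization with an HSV-1 DNA probe, counting hybridizing signals.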

[27] = test system: Human alphaherpesvirus 1; assay: Antiviral activity against HSV1 KOS ATCC VR1493 infected in African green monkey Vero cells assessed as viral titre at 50 uM treated at 2 hrs post infection measured 48 hrs post infection by […] relative to control; type: functional

O=C1N[C@H]2[C@H](O)[C@H](O)[C@@H](O)C[C@@H]2c2cc3c(cc21)OCO3
Activity [1]: Active
Activity [2]: Active
fold change (FC) [3]: 220
EC50 [4]: 100 nM
Activity [5]: Active
fold change (FC) [6]: 2.1
Activity [7]: Active
Activity [8]: Active
Activity [9]: Active
fold change (FC) [10]: 1.6
fold change (FC) [11]: 19.6
Activity [12]: Active
EC50 [13]: 150 nM
Activity [14]: Active
Activity [15]: Non-toxic
fold change (FC) [16]: 2.9
fold change (FC) [17]: 28
fold change (FC) [18]: 2.5
fold change (FC) [19]: >1800
Activity [20]: Non-toxic
Activity [21]: Active
Activity [22]: Active

O=C1N[C@H]2[C@H](O)[C@H](O)[C@@H](O)[C@H](O)[C@@H]2c2cc3c(c(O)c21)OCO3 [PANCRATISTATIN]
Activity [5]: Active
Activity [8]: Active
fold change (FC) [11]: 8.3
Activity [12]: Active
fold change (FC) [17]: 62

Nc1nc2c(ncn2COCCO)c(=O)[nH]1 [ACYCLOVIR]
Activity [23]: Active
EC50 [4]: 70 nM
Activity [24]: Active
Activity [25]: Active
Activity [26]: Active
Activity [15]: Non-toxic
Activity [27]: 33.3 PFU/ml
Activity [20]: Non-toxic

O=C1N[C@H]2[C@H](O)C[C@@H](O)C[C@@H]2c2cc3c(cc21)OCO3
Activity [5]: inactive
Activity [11]: inactive
Activity [12]: inactive

O=C1N[C@H]2[C@H](O)[C@@H](O)[C@@H](O)C[C@@H]2c2cc3c(cc21)OCO3
Activity [5]: inactive
Activity [11]: inactive
Activity [12]: inactive

O=C1N[C@@H]2C(=C[C@H](O)[C@@H](O)[C@H]2O)c2cc3c(c(O)c21)OCO3 [NARCICLASINE]
Activity [5]: Active
Activity [8]: Active
fold change (FC) [11]: 10.6
Activity [12]: Active
fold change (FC) [17]: 69

COC(=O)N[C@H]1C(=O)C[C@@H](O)C[C@@H]1c1ccc2c(c1)OCO2
Activity [5]: inactive
Activity [11]: inactive
Activity [12]: inactive
